Data on 20 compounds can be found in ChEMBL document CHEMBL1275298, “Synthesis and anti-inflammatory activity evaluation of some novel 6-alkoxy(phenoxy)-[1,2,4]triazolo[3,4-a]phthalazine-3-amine derivatives” (2010).

Calls of active or inactive are those of the source. No cut-off for these calls is given here.

For experiment [1], the system named is Mus musculus. In words: Antiinflammatory activity in mouse assessed as inhibition of xylene-induced ear edema at 100 mg/kg, ip after 0.5 hrs relative to control. Format: functional. The following applies: route intraperitoneal. The method in brief:
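Kunming mice, 20-25 g, 10 per group. Freshly prepared DMSO solution given i.p. at 0.05 mL/20 g; vehicle-only (DMSO) controls. Xylene ear edema test run 0.5 h after dosing; mice killed 30 min after xylene, 7 mm plugs cut from treated and untreated ears, and edema taken as the plug weight difference. Reported as % edema reduction versus vehicle.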

The test system of experiment [2] is Mus musculus. Kind of experiment: Antiinflammatory activity in mouse assessed as inhibition of xylene-induced ear edema at 200 mg/kg, po administered 1 hr before xylene challenge measured after 3 hrs post dose. The class given is functional. An outline of the steps: (§1)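 Kunming mice, 20-25 g, 10 per group. Compound homogenized in 0.5% CMC-Na and given orally at 0.2 mL/10 g; vehicle controls got 0.5% CMC-Na. Xylene applied 1, 2, 3, 4, 5 or 24 h after dosing (3 h for 50 and 100 mg/kg). Killed 30 min later; 7 mm ear plugs weighed, treated minus untreated. Result given as % edema reduction versus CMC-Na controls.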

The test system of experiment [3] is Mus musculus. Kind of experiment: Antiinflammatory activity in mouse assessed as inhibition of xylene-induced ear edema at 100 mg/kg, po administered 3 hrs before xylene challenge measured after 3 hrs post dose. Format: functional. An outline of the steps: as §1
Experiment [4] deals with Mus musculus. Kind of experiment: Antiinflammatory activity in mouse assessed as inhibition of xylene-induced ear edema at 200 mg/kg, po administered 4 hrs before xylene challenge measured after 3 hrs post dose. The class given is functional. An outline of the steps:
as §1

Experiment [5] has as its system Mus musculus. Kind of experiment: Antiinflammatory activity in mouse assessed as inhibition of xylene-induced ear edema at 200 mg/kg, po administered 2 hrs before xylene challenge measured after 3 hrs post dose. The class given is functional. An outline of the steps:
as §1

In experiment [6] the test system is Mus musculus. Kind of experiment: Antiinflammatory activity in mouse assessed as inhibition of xylene-induced ear edema at 200 mg/kg, po administered 3 hrs before xylene challenge measured after 3 hrs post dose. Format: functional. An outline of the steps: as §1
Experiment [7] relates to Mus musculus. In words: Antiinflammatory activity in mouse assessed as inhibition of xylene-induced ear edema at 200 mg/kg, po administered 24 hrs before xylene challenge measured after 3 hrs post dose. The class given is functional. An outline of the steps: as §1
Experiment [8] concerns Mus musculus. In words: Antiinflammatory activity in mouse assessed as inhibition of xylene-induced ear edema at 200 mg/kg, po administered 5 hrs before xylene challenge measured after 3 hrs post dose. Format: functional. The method in brief:
as §1

Experiment [9] concerns Mus musculus. In words: Antiinflammatory activity in mouse assessed as inhibition of xylene-induced ear edema at 200 mg/kg, po administered 1 to 24 hrs before xylene challenge measured after 4 hrs post dose. The class given is functional, organism-based. Set-up: dose 200 mg/kg. An outline of the steps:
as §1

Experiment [10] concerns Mus musculus. Kind of experiment: Antiinflammatory activity in mouse assessed as inhibition of xylene-induced ear edema at 50 mg/kg, po administered 3 hrs before xylene challenge measured after 3 hrs post dose. The class given is functional. An outline of the steps:
as §1

Regarding `CCCCCCOc1nn2c(N)nnc2c2ccccc12`, in the experiment on Mus musculus [1], the inhibition in vivo at 100 mg/kg was determined as 39.5%.

For the compound `Nc1nnc2c3ccccc3c(Oc3ccc(Cl)cc3)nn12`, in the experiment on Mus musculus [1], the inhibition in vivo at 100 mg/kg was 75%.

Take `Nc1cccc(Oc2nn3c(N)nnc3c3ccccc23)c1`: in the experiment with Mus musculus [1], the inhibition in vivo at 100 mg/kg stood at 68%.

Consider `Nc1ccccc1Oc1nn2c(N)nnc2c2ccccc12`, for which the inhibition in vivo at 100 mg/kg with Mus musculus [1] was 38.4%.

On to `CCCCOc1nn2c(N)nnc2c2ccccc12`, for which the inhibition in vivo at 100 mg/kg in the experiment on Mus musculus [1] was 67.6%.

In the case of `Nc1nnc2c3ccccc3c(Oc3ccc(Br)cc3)nn12`, in the experiment on Mus musculus [1], the inhibition in vivo at 100 mg/kg turned out to be 48.4%.

`CC(C)Oc1nn2c(N)nnc2c2ccccc12`: the inhibition in vivo at 100 mg/kg in the experiment on Mus musculus [1] stood at 39.4%.

For the compound `Nc1nnc2c3ccccc3c(Oc3ccccc3Cl)nn12`, the inhibition in vivo at 200 mg/kg in the experiment on Mus musculus [2] was 52.7%; in the experiment on Mus musculus [4], 64.1%; in the experiment with Mus musculus [5], 59%; in the experiment with Mus musculus [6], 75%; in the experiment with Mus musculus [7], 8.24%; with Mus musculus [8], 57.2%. The figures for the inhibition in vivo at 100 mg/kg in the experiment with Mus musculus [1] and in the experiment on Mus musculus [3] were 81.2% and 46.7%, respectively. The inhibition result in the experiment with Mus musculus [9] is “Active”. Moreover, the inhibition in vivo at 50 mg/kg in the experiment with Mus musculus [10] stood at 30.8%.

For the compound `Nc1nnc2c3ccccc3c(Oc3ccc(Cl)cc3Cl)nn12`, the inhibition in vivo at 100 mg/kg in the experiment on Mus musculus [1] is 40.4%.

Turning to `CC(C)Cc1ccc(C(C)C(=O)O)cc1` (centres undefined) [IBUPROFEN], the inhibition in vivo at 200 mg/kg with Mus musculus [2] worked out at 29.6%; with Mus musculus [4] it was 36.3%; with Mus musculus [5] it was 38.6%; with Mus musculus [6] it was 64.6%; with Mus musculus [7], 13.2%; in the experiment with Mus musculus [8], 23.4%. In addition, the inhibition in vivo at 100 mg/kg came to 61.2% in the experiment with Mus musculus [1] and 26.9% in the experiment with Mus musculus [3].

`Nc1ccc(Oc2nn3c(N)nnc3c3ccccc23)cc1`: the inhibition in vivo at 200 mg/kg stood at 60.5% in the experiment on Mus musculus [2]; 80.6% in the experiment with Mus musculus [4]; 81.3% with Mus musculus [5]; 84.3% with Mus musculus [6]; 18.9% in the experiment with Mus musculus [7]; 55.9% in the experiment on Mus musculus [8]. Also, the inhibition in vivo at 100 mg/kg in the experiment with Mus musculus [1] was determined as 83%; with Mus musculus [3] it was 37.9%. Moreover, in the experiment on Mus musculus [10], the inhibition in vivo at 50 mg/kg came to 22.8%.

For `COc1ccc(Oc2nn3c(N)nnc3c3ccccc23)cc1`, in the experiment on Mus musculus [1], the inhibition in vivo at 100 mg/kg is 44%.

As for `Nc1nnc2c3ccccc3c(Oc3ccc(F)cc3)nn12`, the inhibition in vivo at 100 mg/kg with Mus musculus [1] was found to be 48.8%.

On to `Nc1nnc2c3ccccc3c(Oc3ccccc3)nn12`, for which the inhibition in vivo at 100 mg/kg in the experiment on Mus musculus [1] is 55%.

With `CCCCCCCOc1nn2c(N)nnc2c2ccccc12`, the inhibition in vivo at 100 mg/kg in the experiment on Mus musculus [1] stood at 65.7%.

For `Cc1ccc(Oc2nn3c(N)nnc3c3ccccc23)cc1`, the inhibition in vivo at 100 mg/kg in the experiment on Mus musculus [1] was found to be 52.7%.

`Cc1ccccc1Oc1nn2c(N)nnc2c2ccccc12`: the inhibition in vivo at 100 mg/kg with Mus musculus [1] was found to be 68.3%.

For the compound `CCCCCCCCOc1nn2c(N)nnc2c2ccccc12`, the inhibition in vivo at 100 mg/kg with Mus musculus [1] stood at 58%.

Turning to `Cc1cccc(Oc2nn3c(N)nnc3c3ccccc23)c1`, the inhibition in vivo at 100 mg/kg in the experiment on Mus musculus [1] is 68%.

Regarding `Nc1nnc2c3ccccc3c(Oc3cccc(Cl)c3)nn12`, the inhibition in vivo at 100 mg/kg in the experiment with Mus musculus [1] was found to be 68.8%.

A word on the inhibition in vivo: it is the relative decrease from the control value, in per cent.
